Results from article PMC11485011 (Chemical Science, 2024).
Entries after “also recorded” stand apart in the source; their conditions may differ. Where two headings read alike, the source gives them in different places.

What was measured:
[1] = molecular target: T1, hCB2R (Homo sapiens, UniProt P34972); experiment: HTRF cAMP assay in CHO cells stably expressing hCB2R; type: cell-based; settings: for Function: hCB2R cAMP assay
Procedure, shortened: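 Cells stably expressing hCB2R; inhibition of cAMP accumulation read by HTRF. […] Emax expressed as % of the reference full agonist APD371. Means of four or seven independent experiments run in technical replicates.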

[2] = molecular target: T1, hCB2R; type: cell-based; settings: 0.014 to 10 μM, live CHO cells hCB2R vs hCB1R and wt
[3] = molecular target: hCB1R (Homo sapiens, UniProt P21554); experiment: [3H]CP55940 displacement assay, hCB1R CHO membranes; type: binding
Procedure, shortened: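 Competitive radioligand binding on membranes from CHO cells stably expressing hCB1R. Test compound displaces radioligand, and Ki is derived from that displacement. Selectivity calculated as Ki(CB1R)/Ki(CB2R). Means of at least three independent experiments, each in duplicate.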

[4] = molecular target: T1, hCB2R; experiment: [3H]CP55940 displacement assay, hCB2R CHO membranes; type: binding; settings: for Ki: Ki hCB2R, [3H]CP55940 displacement, CHO membranes stably expressing hCB2R; for Selectivity, ratio of Ki (CB1R)/Ki (CB2R): hCB2R over hCB1R
[5] = molecular target: T1, hCB2R; type: cell-based; settings: 5 µM inhibitor, 90 min preincubation; probes 12, 15, 18; hCB2R CHO cells
[6] = molecular target: hCB2R overexpressing CHO cells (Homo sapiens, UniProt P34972); experiment: super-resolution confocal imaging, mean fluorescence intensity of labeled CB2R; type: cell-based; settings: 0.8 μM probe, 15 min
Procedure, shortened: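 Live hCB2R-overexpressing CHO cells stained with fluorescent probe plus Hoechst 33342 nuclear counterstain. Cells optically sectioned by confocal laser-scanning microscopy with an Airyscan detector (super-resolution).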

[7] = system: hCB2R-CHO cells; experiment: endocytosis blocking study; type: cell-based, human; settings: pretreatment 30 min with 0.4 M sucrose and 5 μg mL−1 filipin, probe 10 min
[8] = system: hCB2R-CHO cells; experiment: co-staining with LysoTracker, super-resolution confocal microscopy; type: cell-based, human; settings: 15 min
Procedure, shortened: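 Live hCB2R-overexpressing CHO cells exposed for 15 min to the fluorescent probe together with LysoTracker as lysosome marker. Imaged by super-resolution confocal microscopy and channels merged to assess overlap. Three independent experiments, with five fields examined each.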

[9] = system: primary human macrophages; experiment: confocal microscopy of primary human macrophages; type: cell-based; settings: 0.8 μM, 15 min, endogenous CB2R
[10] = molecular target: T1, hCB2R; experiment: TR-FRET kinetic binding characterization on HEK293-hCB2R cell membranes
[11] = normalized to reference full agonist APD371
[12] = read-out: IC50 (column EC50 or IC50), inverse agonists, HTRF cAMP assay, cells stably expressing hCB2R
[13] = EC50 (column EC50 or IC50), agonists, HTRF cAMP assay, cells stably expressing hCB2R

T1 sequence (P34972 whole entry): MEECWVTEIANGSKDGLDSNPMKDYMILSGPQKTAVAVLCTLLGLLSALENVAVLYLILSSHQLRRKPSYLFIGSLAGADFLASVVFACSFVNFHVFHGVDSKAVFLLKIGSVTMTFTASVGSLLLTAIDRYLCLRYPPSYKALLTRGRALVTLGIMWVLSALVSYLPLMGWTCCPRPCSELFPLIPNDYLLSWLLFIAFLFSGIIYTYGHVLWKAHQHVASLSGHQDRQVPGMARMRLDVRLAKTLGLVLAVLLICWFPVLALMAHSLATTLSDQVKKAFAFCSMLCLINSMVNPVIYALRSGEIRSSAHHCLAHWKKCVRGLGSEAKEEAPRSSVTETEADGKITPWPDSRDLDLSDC
hCB2R overexpressing CHO cells, sequence (P34972 whole entry): as above
hCB1R, sequence (P21554 whole entry): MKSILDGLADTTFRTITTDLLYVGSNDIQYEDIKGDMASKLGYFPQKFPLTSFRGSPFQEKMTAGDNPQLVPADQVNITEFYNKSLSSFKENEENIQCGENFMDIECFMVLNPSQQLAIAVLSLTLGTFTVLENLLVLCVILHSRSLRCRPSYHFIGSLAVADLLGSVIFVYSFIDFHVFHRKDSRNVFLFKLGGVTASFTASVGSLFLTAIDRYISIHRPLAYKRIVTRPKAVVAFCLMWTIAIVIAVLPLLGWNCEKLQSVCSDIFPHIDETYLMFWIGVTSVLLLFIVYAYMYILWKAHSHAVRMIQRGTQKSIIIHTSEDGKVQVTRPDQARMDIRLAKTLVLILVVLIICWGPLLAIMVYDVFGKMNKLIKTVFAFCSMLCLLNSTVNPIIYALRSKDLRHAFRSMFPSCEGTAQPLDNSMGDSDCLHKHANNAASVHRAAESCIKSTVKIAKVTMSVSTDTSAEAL

3',6'-DIAMINO-5/6-((3,3-DIETHYL-1-(6-(((1S,2S)-2-(HYDROXYMETHYL)CYCLOPROPYL)METHOXY)-5-(3-METHOXYAZETIDIN-1-YL)PYRIDIN-2-YL)-1,4-DIOXO-8,11-DIOXA-2,5-DIAZATRIDECAN-13-YL)CARBAMOYL)-3-OXO-3H-SPIRO[ISOBENZOFURAN-1,9'-XANTHENE]-4',5'-DISULFONIC ACID [Compound 18]
Function [1]: Inverse agonist | Emax [1, 11]: −26% | IC50 [1, 12]: 262 nM | selectivity and specificity for hCB2R in flow cytometry [2]: high selectivity even at very high concentrations

CCC(CC)(NC(=O)c1ccc(C2CC2)c(Cc2ccc(F)cc2)n1)C(=O)NCCOCCNC(=O)OC(C)(C)C [Compound 10a, TERT-BUTYL (2-(2-(2-(5-CYCLOPROPYL-6-(4-FLUOROBENZYL)PICOLINAMIDO)-2-ETHYLBUTANAMIDO)ETHOXY)ETHYL)CARBAMATE]
Ki [3]: 836 nM | Ki [4]: 28 nM | Selectivity, ratio of Ki (CB1R)/Ki (CB2R) [4]: 30

CCC(CC)(NC(=O)c1ccc(C2CC2)c(Cc2ccc(F)cc2)n1)C(=O)NCCOCCOCCNC(=O)OC(C)(C)C [Compound 10b, TERT-BUTYL (1-(5-CYCLOPROPYL-6-(4-FLUOROBENZYL)PYRIDIN-2-YL)-3,3-DIETHYL-1,4-DIOXO-8,11-DIOXA-2,5-DIAZATRIDECAN-13-YL)CARBAMATE]
Ki [3]: 466 nM | Ki [4]: 6 nM | Selectivity, ratio of Ki (CB1R)/Ki (CB2R) [4]: 78 | Emax ([1]; CHO): 83% | EC50 [1, 13]: 49 nM | Function [1]: partial agonist

CCC(CC)(NC(=O)c1ccc(C2CC2)c(Cc2ccc(F)cc2)n1)C(=O)NCCOCCOCCOCCNC(=O)OC(C)(C)C [Compound 10c, TERT-BUTYL (1-(5-CYCLOPROPYL-6-(4-FLUOROBENZYL)PYRIDIN-2-YL)-3,3-DIETHYL-1,4-DIOXO-8,11,14-TRIOXA-2,5-DIAZAHEXADECAN-16-YL)CARBAMATE]
Ki [3]: 748 nM | Ki [4]: 63 nM | Selectivity, ratio of Ki (CB1R)/Ki (CB2R) [4]: 12

CCC(CC)(NC(=O)c1ccc(C2CC2)c(Cc2ccc(F)cc2)n1)C(=O)NCCOCCOCCOCCOCCNC(=O)OC(C)(C)C [Compound 10d, TERT-BUTYL (1-(5-CYCLOPROPYL-6-(4-FLUOROBENZYL)PYRIDIN-2-YL)-3,3-DIETHYL-1,4-DIOXO-8,11,14,17-TETRAOXA-2,5-DIAZANONADECAN-19-YL)CARBAMATE]
Ki [3]: 1470 nM | Ki [4]: 144 nM | Selectivity, ratio of Ki (CB1R)/Ki (CB2R) [4]: 10

CCC(CC)(NC(=O)c1ccc(N2CC(OC)C2)c(OC[C@H]2C[C@@H]2CO)n1)C(=O)NCCOCCNC(=O)OC(C)(C)C [Compound 11a, TERT-BUTYL (2-(2-(2-ETHYL-2-(6-(((1S,2S)-2-(HYDROXYMETHYL)CYCLOPROPYL)METHOXY)-5-(3-METHOXYAZETIDIN-1-YL)PICOLINAMIDO)BUTANAMIDO)ETHOXY)ETHYL)CARBAMATE]
Ki [3]: > 10000 nM | Ki [4]: 2060 nM | Selectivity, ratio of Ki (CB1R)/Ki (CB2R) [4]: >4

CCC(CC)(NC(=O)c1ccc(N2CC(OC)C2)c(OC[C@H]2C[C@@H]2CO)n1)C(=O)NCCOCCOCCNC(=O)OC(C)(C)C [Compound 11b, TERT-BUTYL (3,3-DIETHYL-1-(6-(((1S,2S)-2-(HYDROXYMETHYL)CYCLOPROPYL)METHOXY)-5-(3-METHOXYAZETIDIN-1-YL)PYRIDIN-2-YL)-1,4-DIOXO-8,11-DIOXA-2,5-DIAZATRIDECAN-13-YL)CARBAMATE]
Ki [3]: > 10000 nM | Ki [4]: 106 nM | Selectivity, ratio of Ki (CB1R)/Ki (CB2R) [4]: >94 | IC50 [1]: 88 nM | Emax ([1]; CHO): -63% | Function [1]: Inverse agonist

CCC(CC)(NC(=O)c1ccc(N2CC(OC)C2)c(OC[C@H]2C[C@@H]2CO)n1)C(=O)NCCOCCOCCOCCNC(=O)OC(C)(C)C [Compound 11c, TERT-BUTYL (3,3-DIETHYL-1-(6-(((1S,2S)-2-(HYDROXYMETHYL)CYCLOPROPYL)METHOXY)-5-(3-METHOXYAZETIDIN-1-YL)PYRIDIN-2-YL)-1,4-DIOXO-8,11,14-TRIOXA-2,5-DIAZAHEXADECAN-16-YL)CARBAMATE]
Ki [3]: > 10000 nM | Ki [4]: > 10000 nM

CCC(CC)(NC(=O)c1ccc(C2CC2)c(Cc2ccc(F)cc2)n1)C(=O)NCCOCCOCCNC(=O)c1ccc2c(c1)C1(OC2=O)c2ccc(N(C)C)cc2[Si](C)(C)c2cc(N(C)C)ccc21 [Compound 13, N-(1-(3,7-BIS(DIMETHYLAMINO)-5,5-DIMETHYL-3'-OXO-3'H,5H-SPIRO[DIBENZO[B,E]SILINE-10,1'-ISOBENZOFURAN]-6'-YL)-13-ETHYL-1,12-DIOXO-5,8-DIOXA-2,11-DIAZAPENTADECAN-13-YL)-5-CYCLOPROPYL-6-(4-FLUOROBENZYL)PICOLINAMIDE]
Emax ([1]; CHO): 127% | EC50 [1, 13]: 528 nM | Function [1]: full agonism; also recorded: Full agonist

CCC(CC)(NC(=O)c1ccc(C2CC2)c(Cc2ccc(F)cc2)n1)C(=O)NCCOCCOCCNC(=O)c1ccc2c(c1)C(=O)OC21c2ccc(N)c(S(=O)(=O)O)c2Oc2c1ccc(N)c2S(=O)(=O)O [Compound 14, 3',6'-DIAMINO-5-((1-(5-CYCLOPROPYL-6-(4-FLUOROBENZYL)PYRIDIN-2-YL)-3,3-DIETHYL-1,4-DIOXO-8,11-DIOXA-2,5-DIAZATRIDECAN-13-YL)CARBAMOYL)-3-OXO-3H-SPIRO[ISOBENZOFURAN-1,9'-XANTHENE]-4',5'-DISULFONIC ACID]
Emax ([1]; CHO): 79% | EC50 [1, 13]: 77 nM | Function [1]: partial agonism; also recorded: Partial agonist | selectivity and specificity for hCB2R in flow cytometry [2]: high selectivity even at very high concentrations

CCC(CC)(NC(=O)c1ccc(N2CC(OC)C2)c(OC[C@H]2C[C@@H]2CO)n1)C(=O)NCCOCCOCCNC(=O)c1ccc2c(c1)C1(OC2=O)c2ccc(N(C)C)cc2[Si](C)(C)c2cc(N(C)C)ccc21 [Compound 17, N-(1-(3,7-BIS(DIMETHYLAMINO)-5,5-DIMETHYL-3'-OXO-3'H,5H-SPIRO[DIBENZO[B,E]SILINE-10,1'-ISOBENZOFURAN]-6'-YL)-13-ETHYL-1,12-DIOXO-5,8-DIOXA-2,11-DIAZAPENTADECAN-13-YL)-6-(((1S,2S)-2-(HYDROXYMETHYL)CYCLOPROPYL)METHOXY)-5-(3-METHOXYAZETIDIN-1-YL)PICOLINAMIDE]
IC50 [1]: 129 nM | Emax ([1]; CHO): -29% | Function [1]: Inverse agonist

CC(C)(C)c1nc(N2CC[C@H](O)C2)c2nnn(Cc3nnnn3C3CC3)c2n1 [RO6871304]
blocking of fluorescent probe staining [5]: completely blocked the staining

N-(1-(3',6'-BIS(DIMETHYLAMINO)-3-OXO-3H-SPIRO[ISOBENZOFURAN-1,9'-XANTHEN]-5/6-YL)-13-ETHYL-1,12-DIOXO-5,8-DIOXA-2,11-DIAZAPENTADECAN-13-YL)-5-CYCLOPROPYL-6-(4-FLUOROBENZYL)PICOLINAMIDE [Compound 12]
Function [1]: partial agonism; also recorded: Partial agonist | Emax [1, 11]: 80% | EC50 ([1]; read-out: EC50 (column EC50 or IC50), agonists, HTRF cAMP assay, cells stably expressing hCB2R): 82 nM | MFI of labeled CB2R in intracellular compartments [6]: 2575 ± 100 MFI | plasma membrane labelling intensity (MFI) of labeled CB2R [6]: 2090 ± 175 MFI | reduction of intracellular staining by endocytosis blockers [7]: 70% | co-localization with LysoTracker [8]: partial overlap but no clear co-localization | distribution pattern in human macrophages [9]: widely distributed within the cell | kinetic binding characterization [10]: fast association and appropriate residence time

N-(1-(3',6'-BIS(DIMETHYLAMINO)-3-OXO-3H-SPIRO[ISOBENZOFURAN-1,9'-XANTHEN]-5/6-YL)-13-ETHYL-1,12-DIOXO-5,8-DIOXA-2,11-DIAZAPENTADECAN-13-YL)-6-(((1S,2S)-2-(HYDROXYMETHYL)CYCLOPROPYL)METHOXY)-5-(3-METHOXYAZETIDIN-1-YL)PICOLINAMIDE [Compound 16]
Function [1]: Inverse agonist | Emax [1, 11]: −29% | IC50 [1, 12]: 114 nM | MFI of labeled CB2R in intracellular compartments [6]: 340 ± 13 MFI | plasma membrane labelling intensity (MFI) of labeled CB2R [6]: 350 ± 4 MFI | reduction of intracellular staining by endocytosis blockers [7]: without affecting | co-localization with LysoTracker [8]: clear co-localization pattern | distribution pattern in human macrophages [9]: mainly localized on cellular membranes and partially in perinuclear dots | kinetic binding characterization [10]: fast association and appropriate residence time
